Columns and labels:
Liver = assay: Drug concentration in female Lister Hooded pigmented rat liver assessed as radioactivity per gram of tissue at 20 mg/kg administered as single dose via gastric gavage measured after 72 hrs by autoradiographic analysis; format: ADME, organism-based; set-up: dose 20 mg/kg, dosed compound name [14C]Sunitinib; details: in vivo, po
Method in brief: (§1)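 Lister Hooded (pigmented) rats, ca 7-8 weeks old, acclimated 7 days, given [14C]sunitinib L-malate by gastric gavage at 20 mg/kg (15 mg freebase/kg, 100 µCi/kg). One male and one female killed by CO2 at 24, 72, 168 and 336 h. Carcasses frozen in solid CO2/hexane and embedded in frozen cellulose. 30 µm sagittal cryosections were freeze-dried. Tissue radioactivity measured by quantitative whole-body autoradiography against calibration standards, with background subtracted.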

Cynomolgus monkey [1] = assay: AUC (0 to infinity) as total radioactivity in female cynomolgus monkey plasma at 6 mg/kg, po administered as single dose by LC/MS/MS analysis; format: ADME, organism-based, Macaca fascicularis; set-up: time infinity, dose 6 mg/kg, dosed compound name [14C]Sunitinib, route oral; details: in vivo
Method in brief: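 Cynomolgus monkeys of both sexes received one oral gavage of [14C]sunitinib L-malate at 6 mg/kg (37 µCi/kg). Femoral-vein blood was taken into heparin from 0.5 to 336 h. Plasma was kept cold and protected from light, then stored at -80 °C. Total radioactivity was by scintillation counting and sunitinib by methanol-extraction LC-MS-MS. Cmax was from raw data, t½ from the log-linear terminal slope, AUC(0-∞) by linear trapezoidal rule.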

Kidney [2] = assay: Drug concentration in female albino rat kidney assessed as radioactivity per gram of tissue at 20 mg/kg administered as single dose via gastric gavage measured after 168 hrs by autoradiographic analysis; format: ADME, organism-based; set-up: dose 20 mg/kg, dosed compound name [14C]Sunitinib; details: in vivo, po
Method in brief: (§2)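 Sprague Dawley albino rats, ca 7-8 weeks old, dosed once by gastric gavage with [14C]sunitinib L-malate (15 mg freebase/kg, 100 µCi/kg). One male and one female killed by CO2 at 3, 6, 24, 72 and 168 h. Carcasses frozen in solid CO2/hexane, embedded and cut into 30 µm sagittal sections, then freeze-dried. Radioactivity quantified by whole-body autoradiography against standards by regression, background subtracted.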

Large intestine [3] = assay: Drug concentration in male Lister Hooded pigmented rat large intestine assessed as radioactivity per gram of tissue at 20 mg/kg administered as single dose via gastric gavage measured after 24 hrs by autoradiographic analysis; format: ADME, organism-based; set-up: dose 20 mg/kg, dosed compound name [14C]Sunitinib; details: in vivo, po
[4] = Drug concentration in male Lister Hooded pigmented rat eye assessed as radioactivity per gram of tissue at 20 mg/kg administered as single dose via gastric gavage measured after 24 hrs by autoradiographic analysis; format: ADME, organism-based; set-up: dose 20 mg/kg, dosed compound name [14C]Sunitinib; details: in vivo, po
[5] = Drug concentration in female albino rat lachrymal gland assessed as radioactivity per gram of tissue at 20 mg/kg administered as single dose via gastric gavage measured after 24 hrs by autoradiographic analysis; format: ADME, organism-based; set-up: dose 20 mg/kg, dosed compound name [14C]Sunitinib; details: in vivo, po; method in brief: as §2
[6] = Drug concentration in male Lister Hooded pigmented rat pituitary gland assessed as radioactivity per gram of tissue at 20 mg/kg administered as single dose via gastric gavage measured after 72 hrs by autoradiographic analysis; format: ADME, organism-based; set-up: dose 20 mg/kg, dosed compound name [14C]Sunitinib; details: in vivo, po
Thymus [7] = assay: Drug concentration in female albino rat thymus assessed as radioactivity per gram of tissue at 20 mg/kg administered as single dose via gastric gavage measured after 3 hrs by autoradiographic analysis; format: ADME, organism-based; set-up: dose 20 mg/kg, dosed compound name [14C]Sunitinib; details: in vivo, po
[8] = Drug concentration in male Lister Hooded pigmented rat lachrymal gland assessed as radioactivity per gram of tissue at 20 mg/kg administered as single dose via gastric gavage measured after 168 hrs by autoradiographic analysis; format: ADME, organism-based; set-up: dose 20 mg/kg, dosed compound name [14C]Sunitinib; details: in vivo, po
Brain = assay: Drug concentration in female albino rat brain assessed as radioactivity per gram of tissue at 20 mg/kg administered as single dose via gastric gavage measured after 24 hrs by autoradiographic analysis; format: ADME, organism-based; set-up: dose 20 mg/kg, dosed compound name [14C]Sunitinib; details: in vivo, po
Method in brief: (§3)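 Sprague Dawley (albino) rats, ca 7-8 weeks old, received a single gastric-gavage dose of [14C]sunitinib L-malate at 20 mg/kg (15 mg freebase/kg, 100 µCi/kg). One animal per sex killed by CO2 at 3, 6, 24, 72 and 168 h, then frozen in CO2/hexane. 30 µm sagittal sections were cut and freeze-dried. Radioactivity per gram quantified by whole-body autoradiography using regression against standards. LOQ 0.04–0.06 µg freebase equiv/g.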

Cynomolgus monkey [9] = assay: Total drug recovery in female cynomolgus monkey at 6 mg/kg, po administered as single dose during 0 to 336 hrs by liquid scintillation counting; format: ADME, organism-based, Macaca fascicularis; set-up: dose 6 mg/kg, dosed compound name [14C]Sunitinib, route oral; details: in vivo
[10] = Drug concentration in male albino rat skeletal muscle assessed as radioactivity per gram of tissue at 20 mg/kg administered as single dose via gastric gavage measured after 24 hrs by autoradiographic analysis; format: ADME, organism-based; set-up: dose 20 mg/kg, dosed compound name [14C]Sunitinib; details: in vivo, po
[11] = Drug concentration in male albino rat uveal tract assessed as radioactivity per gram of tissue at 20 mg/kg administered as single dose via gastric gavage measured after 6 hrs by autoradiographic analysis; format: ADME, organism-based; set-up: dose 20 mg/kg, dosed compound name [14C]Sunitinib; details: in vivo, po
Thymus [12] = assay: Drug concentration in male Lister Hooded pigmented rat thymus assessed as radioactivity per gram of tissue at 20 mg/kg administered as single dose via gastric gavage measured after 24 hrs by autoradiographic analysis; format: ADME, organism-based; set-up: dose 20 mg/kg, dosed compound name [14C]Sunitinib; details: in vivo, po
Zone of skin [13] = assay: Drug concentration in male albino rat abdomen skin assessed as radioactivity per gram of tissue at 20 mg/kg administered as single dose via gastric gavage measured after 3 hrs by autoradiographic analysis; format: ADME, organism-based; set-up: dose 20 mg/kg, dosed compound name [14C]Sunitinib; details: in vivo, po
[14] = Drug concentration in male albino rat lachrymal gland assessed as radioactivity per gram of tissue at 20 mg/kg administered as single dose via gastric gavage measured after 24 hrs by autoradiographic analysis; format: ADME, organism-based; set-up: dose 20 mg/kg, dosed compound name [14C]Sunitinib; details: in vivo, po
Large intestine [15] = assay: Drug concentration in male albino rat large intestine assessed as radioactivity per gram of tissue at 20 mg/kg administered as single dose via gastric gavage measured after 3 hrs by autoradiographic analysis; format: ADME, organism-based; set-up: dose 20 mg/kg, dosed compound name [14C]Sunitinib; details: in vivo, po
[16] = Drug concentration in female albino rat thyroid gland assessed as radioactivity per gram of tissue at 20 mg/kg administered as single dose via gastric gavage measured after 3 hrs by autoradiographic analysis; format: ADME, organism-based; set-up: dose 20 mg/kg, dosed compound name [14C]Sunitinib; details: in vivo, po
[17] = Drug concentration in female albino rat preputial gland assessed as radioactivity per gram of tissue at 20 mg/kg administered as single dose via gastric gavage measured after 24 hrs by autoradiographic analysis; format: ADME, organism-based; set-up: dose 20 mg/kg, dosed compound name [14C]Sunitinib; details: in vivo, po; method in brief: as §2
[18] = Drug concentration in female albino rat skeletal muscle assessed as radioactivity per gram of tissue at 20 mg/kg administered as single dose via gastric gavage measured after 24 hrs by autoradiographic analysis; format: ADME, organism-based; set-up: dose 20 mg/kg, dosed compound name [14C]Sunitinib; details: in vivo, po
Kidney [19] = assay: Drug concentration in male albino rat kidney assessed as radioactivity per gram of tissue at 20 mg/kg administered as single dose via gastric gavage measured after 6 hrs by autoradiographic analysis; format: ADME, organism-based; set-up: dose 20 mg/kg, dosed compound name [14C]Sunitinib; details: in vivo, po
[20] = Drug concentration in female albino rat thyroid gland assessed as radioactivity per gram of tissue at 20 mg/kg administered as single dose via gastric gavage measured after 6 hrs by autoradiographic analysis; format: ADME, organism-based; set-up: dose 20 mg/kg, dosed compound name [14C]Sunitinib; details: in vivo, po
Zone of skin [21] = assay: Drug concentration in female albino rat abdomen skin assessed as radioactivity per gram of tissue at 20 mg/kg administered as single dose via gastric gavage measured after 3 hrs by autoradiographic analysis; format: ADME, organism-based; set-up: dose 20 mg/kg, dosed compound name [14C]Sunitinib; details: in vivo, po; method in brief: as §3
Lung = assay: Drug concentration in female albino rat lung assessed as radioactivity per gram of tissue at 20 mg/kg administered as single dose via gastric gavage measured after 6 hrs by autoradiographic analysis; format: ADME, organism-based; set-up: dose 20 mg/kg, dosed compound name [14C]Sunitinib; details: in vivo, po; method in brief: as §2
Large intestine [22] = assay: Drug concentration in female albino rat large intestine assessed as radioactivity per gram of tissue at 20 mg/kg administered as single dose via gastric gavage measured after 72 hrs by autoradiographic analysis; format: ADME, organism-based; set-up: dose 20 mg/kg, dosed compound name [14C]Sunitinib; details: in vivo, po; method in brief: as §2
Spinal cord = assay: Drug concentration in female albino rat spinal cord assessed as radioactivity per gram of tissue at 20 mg/kg administered as single dose via gastric gavage measured after 24 hrs by autoradiographic analysis; format: ADME, organism-based; set-up: dose 20 mg/kg, dosed compound name [14C]Sunitinib; details: in vivo, po
Pancreas = assay: Drug concentration in male albino rat pancreas assessed as radioactivity per gram of tissue at 20 mg/kg administered as single dose via gastric gavage measured after 6 hrs by autoradiographic analysis; format: ADME, organism-based; set-up: dose 20 mg/kg, dosed compound name [14C]Sunitinib; details: in vivo, po
Large intestine [23] = assay: Drug concentration in female Lister Hooded pigmented rat large intestine assessed as radioactivity per gram of tissue at 20 mg/kg administered as single dose via gastric gavage measured after 24 hrs by autoradiographic analysis; format: ADME, organism-based; set-up: dose 20 mg/kg, dosed compound name [14C]Sunitinib; details: in vivo, po; method in brief: as §1

Molecule `CCN(CC)CCNC(=O)c1c(C)[nH]c(/[14CH]=C2\C(=O)Nc3ccc(F)cc32)c1C.O=C(O)C[C@H](O)C(=O)O` has a Radiolabel recovery (Liver) of 0.32 ugequiv, an AUC (Cynomolgus monkey [1]) of 5692 ng.Eq.hr/ml and a Radiolabel recovery (Kidney [2]) of 0.09 ugequiv. The Radiolabel recovery (Large intestine [3]) was 0.69 ugequiv, the Radiolabel recovery [4] was 7.8 ugequiv and the Radiolabel recovery [5] was 6.79 ugequiv. For the same molecule, the Radiolabel recovery [6] was 1.65 ugequiv, the Radiolabel recovery (Thymus [7]) was 9.36 ugequiv and the Radiolabel recovery [8] was 0.06 ugequiv. The Radiolabel recovery (Brain) was 0.07 ugequiv, the Radiolabel recovery (Cynomolgus monkey [9]) was 90.7% and the Radiolabel recovery [10] was 0.16 ugequiv. For the same molecule, the Radiolabel recovery [11] was 5.08 ugequiv, the Radiolabel recovery (Thymus [12]) was 0.67 ugequiv and the Radiolabel recovery (Zone of skin [13]) was 2.81 ugequiv. For the same molecule, the Radiolabel recovery [14] was 4.7 ugequiv, the Radiolabel recovery (Large intestine [15]) was 6.05 ugequiv and the Radiolabel recovery [16] was 18.64 ugequiv. For the same molecule, the Radiolabel recovery [17] was 5.79 ugequiv, the Radiolabel recovery [18] was 0.33 ugequiv and the Radiolabel recovery (Kidney [19]) was 9.43 ugequiv. The Radiolabel recovery [20] was 11.23 ugequiv, the Radiolabel recovery (Zone of skin [21]) was 3.16 ugequiv and the Radiolabel recovery (Lung) was 16.19 ugequiv. For the same molecule, the Radiolabel recovery (Large intestine [22]) was 0.09 ugequiv, the Radiolabel recovery (Spinal cord) was 0.07 ugequiv and the Radiolabel recovery (Pancreas) was 9.18 ugequiv. For the same molecule, the Radiolabel recovery (Large intestine [23]) was 0.78 ugequiv.
